Assay [1] relates to Staphylococcus aureus. Briefly: Antibacterial activity against Staphylococcus aureus assessed as induction of bacterial membrane depolarization at 8 ug/ml by flow cytometry. It counts as functional. The method, boiled down: (§1)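 Membrane potential was measured with DiOC2(3) flow cytometry. Early-exponential cultures (A625 = 0.3) in cation-adjusted MHB were diluted to 106 CFU/ml and dosed in 5-ml aliquots at 37°C with shaking. Samples were stained 5 min with 30 µM DiOC2(3) (final). 5,000 events per sample were collected. The red/green fluorescence ratio was gated against a CCCP-depolarized population. The endpoint was 90 min unless noted.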

Assay [2] concerns Staphylococcus aureus. Briefly: Antibacterial activity against Staphylococcus aureus. It counts as functional. The method, boiled down: (§2)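 MIC determined with commercially manufactured dry-form panels; the organisms were grown in cation-adjusted Mueller-Hinton II broth.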
The subject of assay [3] is Staphylococcus aureus. Description: Antibacterial activity against daptomycin-nonsusceptible Staphylococcus aureus MED2034. It is filed as functional. The method, boiled down:
as §2

In assay [4] the test system is Staphylococcus aureus. Briefly: Antibacterial activity against Staphylococcus aureus grown in MHB medium assessed as induction of bacterial membrane depolarization at 2 to 32 ug/ml by flow cytometry. It is filed as functional, organism-based. The method, boiled down: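 MHB-grown S. aureus either kept in MHB or washed and resuspended in cation-containing PBS, then equilibrated 10 min at 37°C before telavancin 2–32 µg/ml. Time course of depolarization measured by DiOC2(3) flow cytometry (final 30 µM, 5 min stain, red/green ratio). Three independent experiments.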
For orientation: In flow cytometry, cells or beads pass a laser one at a time.

Assay [5] has as its system Staphylococcus aureus. Briefly: Antibacterial activity against Staphylococcus aureus assessed as induction of bacterial membrane depolarization at 8 ug/ml by flow cytometry in presence of 0.05 mM D-Ala-D-Ala. It is filed as functional. The gist of the method: (§3)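 S. aureus at 10^6 CFU/ml in MHB at 37°C. dKAA tripeptide (0.05, 0.5 or 5 mM) added before telavancin (8 or 32 µg/ml), 60 min reading. DiOC2(3) staining (final 30 µM, 5 min), flow cytometry of 5,000 events, red/green fluorescence ratio; depolarized gate defined with CCCP-treated cells.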

Assay [6] concerns Staphylococcus aureus. Description: Antibacterial activity against Staphylococcus aureus assessed as induction of bacterial membrane depolarization at 8 ug/ml by flow cytometry in presence of 0.5 mM D-Ala-D-Ala. It counts as functional. The method, boiled down: as §3
Assay [7] concerns Staphylococcus aureus. Description: Antibacterial activity against Staphylococcus aureus assessed as induction of bacterial membrane depolarization at 8 ug/ml by flow cytometry in presence of 5 mM D-Ala-D-Ala. It counts as functional. The method, boiled down:
as §3

The subject of assay [8] is Staphylococcus aureus. Description: Antibacterial activity against methicillin-resistant Staphylococcus aureus ATCC 33591. It is filed as functional. The gist of the method: as §2
Assay [9] has as its system Staphylococcus aureus. Description: Antibacterial activity against Staphylococcus aureus assessed as induction of bacterial membrane depolarization by flow cytometry. It is filed as functional, organism-based. The method, boiled down:
(§4)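 S. aureus ATCC 29213 grown in MHB at 37°C to A625 = 0.3, diluted to 10^6 CFU/ml in MHB. Compound added to 5 ml aliquots, shaking water bath at 37°C, usually 90 min endpoint. Samples mixed 1:1 with DiOC2(3) (final 30 µM) and stained 5 min. Flow cytometry of 5,000 events, red/green ratio; depolarized gate set from CCCP. IC50 from four-parameter sigmoidal fit.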

Assay [10] deals with Staphylococcus aureus. Briefly: Antibacterial activity against vancomycin-intermediate Staphylococcus aureus ATCC 700699 assessed as induction of bacterial membrane depolarization at 32 ug/ml by flow cytometry. It is filed as functional. The method, boiled down: (§5)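 Strains with resistance phenotypes tested in the DiOC2(3) flow-cytometric depolarization assay. Cells at 10^6 CFU/ml in MHB at 37°C, dye final 30 µM, 5 min stain, 5,000 events, red/green ratio. Percent depolarization followed over time.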

For assay [11], the system named is Staphylococcus aureus. Briefly: Antibacterial activity against heterogeneous vancomycin-intermediate Staphylococcus aureus ATCC 700698 assessed as induction of bacterial membrane depolarization at 32 ug/ml by flow cytometry. It is filed as functional. The gist of the method: as §5
The test system of assay [12] is Staphylococcus aureus. Briefly: Antibacterial activity against daptomycin-nonsusceptible Staphylococcus aureus MED2034 assessed as induction of bacterial membrane depolarization at 32 ug/ml by flow cytometry. It counts as functional. The gist of the method: as §1
In assay [13] the test system is Staphylococcus aureus. Description: Antibacterial activity against vancomycin-intermediate Staphylococcus aureus ATCC 700699. It is filed as functional. The method, boiled down:
as §2

The test system of assay [14] is Staphylococcus aureus. Description: Antibacterial activity against heterogeneous vancomycin-intermediate Staphylococcus aureus ATCC 700698. It counts as functional.
Assay [15] deals with Staphylococcus aureus. Description: Antibacterial activity against Staphylococcus aureus in presence of 0.05 mM D-Ala-D-Ala. It counts as functional.
The test system of assay [16] is Staphylococcus aureus. Briefly: Antibacterial activity against Staphylococcus aureus in presence of 0.5 mM D-Ala-D-Ala. It is filed as functional.
In assay [17] the test system is Staphylococcus aureus. Description: Antibacterial activity against Staphylococcus aureus in presence of 5 mM D-Ala-D-Ala. It is filed as functional.
Assay [18] has as its system Staphylococcus aureus. Briefly: Antibacterial activity against Staphylococcus aureus assessed as induction of bacterial membrane depolarization at 32 ug/ml by flow cytometry. It counts as functional. The method, boiled down: as §4
Assay [19] concerns Staphylococcus aureus. Briefly: Antibacterial activity against Staphylococcus aureus assessed as induction of bacterial membrane depolarization at 32 ug/ml by flow cytometry in presence of 0.05 mM D-Ala-D-Ala. It counts as functional. The gist of the method: as §3
Assay [20] has as its system Staphylococcus aureus. Description: Antibacterial activity against Staphylococcus aureus assessed as induction of bacterial membrane depolarization at 32 ug/ml by flow cytometry in presence of 0.5 mM D-Ala-D-Ala. It is filed as functional. The gist of the method: as §3
Assay [21] has as its system Staphylococcus aureus. Briefly: Antibacterial activity against Staphylococcus aureus assessed as induction of bacterial membrane depolarization at 32 ug/ml by flow cytometry in presence of 5 mM D-Ala-D-Ala. It counts as functional. The method, boiled down:
as §3

Assay [22] relates to Staphylococcus aureus. Description: Inhibition of bacterial cell wall precursor lipid 2 synthesis in Staphylococcus aureus assessed as induction of membrane depolarization at 32 ug/ml by flow cytometry in presence of fosfomycin. Set-up: scale not given: the % may be the effect or the level left. It is filed as functional. The gist of the method:
(§6)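 Cells then exposed to telavancin 32 µg/ml for 15 min (nisin 2 µg/ml, 5 min). DiOC2(3) flow cytometry. Percent depolarization expressed relative to samples without pretreatment.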

For assay [23], the system named is Staphylococcus aureus. Briefly: Inhibition of bacterial cell wall precursor lipid 2 synthesis in Staphylococcus aureus assessed as induction of membrane depolarization at 32 ug/ml by flow cytometry in presence of D-cycloserine. It counts as functional. Set-up: scale not given: the % may be the effect or the level left. The method, boiled down: as §6
For assay [24], the system named is Staphylococcus aureus. Briefly: Inhibition of bacterial cell wall precursor lipid 2 synthesis in Staphylococcus aureus assessed as induction of membrane depolarization at 32 ug/ml by flow cytometry in presence of bacitracin. It is filed as functional. Further details: scale not given: the % may be the effect or the level left. The gist of the method:
as §6

Another assay deals with Cell membrane. Description: Binding affinity to cell membrane of Staphylococcus aureus grown in MHB medium at 8 ug/ml by scintillation counting relative to control. The method, boiled down:
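S. aureus at 10^8 CFU/ml in MHB or PBS at 37°C, exposed to [14C]telavancin 8 µg/ml over 2 h. At each time point, cells collected on 0.2-µm filter plate, dried overnight at 37°C, and scintillation counted. Three independent experiments.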

Assay [25] concerns Staphylococcus aureus. Description: Antibacterial activity against Staphylococcus aureus assessed as induction of bacterial cell lysis at 8 to 32 ug/ml by spectrophotometry. It counts as functional, organism-based. The gist of the method: (§7)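 S. aureus ATCC 33591 grown in MHB to early exponential phase (A625 = 0.3). 5 ml aliquots treated at final concentration, shaking water bath at 37°C. Turbidity read by spectrophotometer. Lysis also scored by microscopy: intact cells dark, lysed cells transparent; imaged at 0, 2 and 6 h, at least 30 cells per condition. Lysostaphin as lysis control. Three independent experiments.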

Assay [26] deals with Staphylococcus aureus. Description: Antibacterial activity against Staphylococcus aureus assessed as bacterial count at 8 to 32 ug/ml by turbidity assay. It is filed as functional. The method, boiled down: as §7
Assay [27] has as its system Staphylococcus aureus. Briefly: Antibacterial activity against Staphylococcus aureus assessed as change in cellular membrane integrity at 8 to 32 ug/ml up to 6 hrs by spectrophotometry. It is filed as functional, organism-based. The method, boiled down: as §7
The subject of assay [28] is Staphylococcus aureus. Description: Antibacterial activity against Staphylococcus aureus assessed as induction of bacterial cell lysis at 8 to 32 ug/ml by turbidity assay. It is filed as functional, organism-based. The method, boiled down:
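S. aureus ATCC 33591 was grown in cation-adjusted MHB to early exponential phase (A625 = 0.3). 5-ml aliquots received compound at the final concentration and were incubated in a shaking 37°C water bath. Lysis was followed by turbidity. Cells were also imaged by microscopy at 0, 2 and 6 h, scoring at least 30 cells per condition. Lysostaphin served as the lysis control. Means ± SD of three independent experiments.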

Values after ≈ are worked out from the molar mass of the structure shown. Active and inactive are the calls of the source. The calls are words filed in the database; no cut-off is given here.

As usually defined, the MIC is the lowest concentration that inhibits growth of the organism. Usually IC50 stands for the concentration at which inhibition is half-maximal.

`CCCCCCCCCCNCCN[C@@]1(C)C[C@H](O[C@H]2[C@H](Oc3c4cc5cc3Oc3ccc(cc3Cl)[C@H](O)[C@@H](NC(=O)O)C(=O)N[C@@H](CC(N)=O)C(=O)N[C@H]5C(=O)N[C@H]3C(=O)N[C@H](C(=O)N[C@H](C(=O)O)c5cc(O)c(CNCP(=O)(O)O)c(O)c5-c5cc3ccc5O)[C@H](O)c3ccc(c(Cl)c3)O4)O[C@H](CO)[C@@H](O)[C@@H]2O)O[C@@H](C)[C@H]1O`: in the assay on Staphylococcus aureus [1], the Activity stood at 35%. In the assay on Staphylococcus aureus [2], the MIC is 8 µg/mL (≈ 4.78 µM).

Turning to `CCCCCCCCCC(=O)N[C@@H](Cc1c[nH]c2ccccc12)C(=O)N[C@H](CC(N)=O)C(=O)N[C@@H](CC(=O)O)C(=O)N[C@@H]1C(=O)NCC(=O)N[C@@H](CCCN)C(=O)N[C@@H](CC(=O)O)C(=O)N[C@H](C)C(=O)N[C@@H](CC(=O)O)C(=O)NCC(=O)N[C@H](CO)C(=O)N[C@@H]([C@H](C)CC(=O)O)C(=O)N[C@@H](CC(=O)c2ccccc2N)C(=O)O[C@@H]1C`, in the assay with Staphylococcus aureus [3], the MIC amounted to 4 µg/mL (≈ 2.47 µM).

In turn, `CCCCCCCCCCO` [DECANOL] registered an MIC in the assay on Staphylococcus aureus [2] of 128 µg/mL (≈ 809 µM). In addition, the outcome in the assay on Staphylococcus aureus [4] was Active.

Turning to `CCCCCCCCCCNCCN[C@@]1(C)C[C@H](O[C@H]2[C@H](Oc3c4cc5cc3Oc3ccc(cc3Cl)[C@@H](O)[C@@H](NC(=O)[C@@H](CC(C)C)NC)C(=O)N[C@@H](CC(N)=O)C(=O)N[C@H]5C(=O)N[C@H]3C(=O)N[C@H](C(=O)N[C@H](C(=O)O)c5cc(O)c(CNCP(=O)(O)O)c(O)c5-c5cc3ccc5O)[C@H](O)c3ccc(c(Cl)c3)O4)O[C@H](CO)[C@@H](O)[C@@H]2O)O[C@@H](C)[C@H]1O` [TELAVANCIN], the Activity is 33% in the assay with Staphylococcus aureus [5]; 17% in the assay with Staphylococcus aureus [6]; 7% in the assay on Staphylococcus aureus [7]; 49% in the assay on Staphylococcus aureus [1]; “Dose-dependent effect” with Staphylococcus aureus [9]; 61% in the assay on Staphylococcus aureus [10]. Besides, the Activity amounted to 78% with Staphylococcus aureus [11]; 77% in the assay with Staphylococcus aureus [12]; 94% in the assay with Staphylococcus aureus [18]; 68% in the assay on Staphylococcus aureus [19]; 19% in the assay with Staphylococcus aureus [20]; 14% in the assay with Staphylococcus aureus [21]. The Activity in the assay on Staphylococcus aureus [22] is listed as 29%; in the assay with Staphylococcus aureus [23], 38%; with Staphylococcus aureus [24] it was 27%. Moreover, the MIC in the assay on Staphylococcus aureus [8] is not above 0.5 µg/mL; in the assay with Staphylococcus aureus [2] it was 0.25 µg/mL (≈ 0.142 µM); against Staphylococcus aureus [13] it was 0.5 µg/mL (≈ 0.285 µM); against Staphylococcus aureus [14], not above 0.5 µg/mL; against Staphylococcus aureus [3], not above 0.5 µg/mL; with Staphylococcus aureus [15], 0.5 µg/mL. Moreover, the results for the MIC in the assay with Staphylococcus aureus [16] and in the assay with Staphylococcus aureus [17] were 1 µg/mL and 4 µg/mL, respectively. In addition, the IC50 in the assay with Staphylococcus aureus [9] was determined as 3.6 µg/mL (≈ 2.05 µM). Besides, in the assay on Staphylococcus aureus [4], the outcome was Active. The molecule also yielded a fold change (FC) in the assay with Cell membrane of 2.8. Further, the result in the assay on Staphylococcus aureus [25] and in the assay with Staphylococcus aureus [27] was inactive. Also, the log10CFU/ml in the assay with Staphylococcus aureus [26] is on record as 3.

Take `CN[C@H](CC(C)C)C(=O)N[C@H]1C(=O)N[C@@H](CC(N)=O)C(=O)N[C@H]2C(=O)N[C@H]3C(=O)N[C@H](C(=O)N[C@H](C(=O)O)c4cc(O)cc(O)c4-c4cc3ccc4O)[C@H](O)c3ccc(c(Cl)c3)Oc3cc2cc(c3O[C@@H]2O[C@H](CO)[C@@H](O)[C@H](O)[C@H]2O[C@H]2C[C@](C)(N)[C@H](O)[C@H](C)O2)Oc2ccc(cc2Cl)[C@H]1O` [VANCOMYCIN]: the IC50 in the assay with Staphylococcus aureus [9] is more than 96 µg/mL. In the assay on Staphylococcus aureus [13], this molecule registered an MIC of 8 µg/mL (≈ 5.52 µM). Also, in the assay on Staphylococcus aureus [28], the outcome was inactive.
